Laboratory results: ChEMBL document CHEMBL1152898, “Synthesis and antitumor activity of some new xanthotoxin derivatives” (Eur J Med Chem, 2009)
In brackets after ≈: the same amount, converted by molar mass. Activity calls are given as the source filed them. The calls are words filed in the database; no cut-off is given here.

Columns and labels:
MCF7 = assay: Antitumor activity against human MCF7 cells after 72 hrs by MTS assay; type: functional, cell-based
How it was run: (§1)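 HeLa or MCF-7 cells were grown in Eagle's MEM with Earle's salts, 2 mM L-glutamine, 1.0 mM pyruvate, 0.1 mM NEAA and 10% FBS. MCF-7 medium also had 0.01 mg/mL insulin. Cells were seeded at 10⁴/well and dosed at 24 h, giving final 5, 10, 50, 100 µg/mL in 2.5% DMSO. After 72 h, MTS was read at 3 h with pre-reagent absorbance subtracted. Triplicates were compared with 2.5% DMSO controls.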

HeLa [1] = assay: Antitumor activity against human HeLa cells assessed as cell viability at 100 ug/ml after 72 hrs by MTS assay; type: functional; settings: read-out: Activity; how it was run: as §1
HeLa [2] = assay: Antitumor activity against human HeLa cells assessed as cell viability at 5 ug/ml after 72 hrs by MTS assay; type: functional; settings: read-out: Activity; how it was run: as §1
HeLa [3] = assay: Antitumor activity against human HeLa cells assessed as cell viability at 50 ug/ml after 72 hrs by MTS assay; type: functional; settings: read-out: Activity; how it was run: as §1
HeLa [4] = assay: Antitumor activity against human HeLa cells assessed as cell viability at 10 ug/ml after 72 hrs by MTS assay; type: functional; settings: read-out: Activity; how it was run: as §1
HeLa [5] = assay: Antitumor activity against human HeLa cells after 72 hrs by MTS assay; type: functional, cell-based; how it was run: as §1

Structure (SMILES)	Activity (MCF7)	viability at 100 µg/mL (HeLa [1])	viability at 5 µg/mL (HeLa [2])	viability at 50 µg/mL (HeLa [3])	viability at 10 µg/mL (HeLa [4])	IC50 (HeLa [5])
COc1c2occc2c(N2C(=O)CSC2c2ccc(Br)cc2)c2ccc(=O)oc12 (stereo not given)	inactive	26%	82%	26%	91%	40 mg/L (≈ 84.7 µM)
COc1c2occc2c(NC(=S)NCc2ccccc2)c2ccc(=O)oc12	inactive	35%	74%	34%	56%	7.5 mg/L (≈ 19.7 µM)
CCNC(=S)Nc1c2ccoc2c(OC)c2oc(=O)ccc12	inactive	41%	101%	35%	70%	23 mg/L (≈ 72.2 µM)
COc1c2occc2c(/N=C/c2cccs2)c2ccc(=O)oc12	inactive	28%	70%	32%	53%	7.2 mg/L (≈ 22.1 µM)
COc1c2occc2cc2ccc(=O)oc12 [METHOXSALEN]	inactive	16%	62%	21%	51%	7.6 mg/L (≈ 35.2 µM)
